Bioassay records from PubChem.
Mdm2 MdmX PPI: disrupts the human Mdm2-MdmX interaction. O15151+Q00987. SaOS-2 split-luciferase Mdm2/MdmX complementation, luminescence. inhibition, % at 8 µM. 3% of 330,000 active. AID 485346;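 active = inhibition of at least 50% at 8 µM in the primary screen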
Target sequence (O15151 whole entry, looked up): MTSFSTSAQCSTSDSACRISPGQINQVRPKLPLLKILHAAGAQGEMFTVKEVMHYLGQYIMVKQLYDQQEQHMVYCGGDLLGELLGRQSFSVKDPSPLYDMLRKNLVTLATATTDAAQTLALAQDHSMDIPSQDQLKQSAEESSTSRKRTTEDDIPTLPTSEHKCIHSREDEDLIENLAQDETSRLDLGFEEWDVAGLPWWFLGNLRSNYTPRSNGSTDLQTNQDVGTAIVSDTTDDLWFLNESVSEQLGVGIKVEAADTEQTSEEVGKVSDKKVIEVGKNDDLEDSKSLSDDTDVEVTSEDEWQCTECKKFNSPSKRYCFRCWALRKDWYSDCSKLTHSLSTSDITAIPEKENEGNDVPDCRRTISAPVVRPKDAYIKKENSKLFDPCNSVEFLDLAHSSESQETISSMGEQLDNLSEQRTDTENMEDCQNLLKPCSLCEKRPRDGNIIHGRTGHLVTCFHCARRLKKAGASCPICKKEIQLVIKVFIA
Target sequence (Q00987 whole entry, looked up): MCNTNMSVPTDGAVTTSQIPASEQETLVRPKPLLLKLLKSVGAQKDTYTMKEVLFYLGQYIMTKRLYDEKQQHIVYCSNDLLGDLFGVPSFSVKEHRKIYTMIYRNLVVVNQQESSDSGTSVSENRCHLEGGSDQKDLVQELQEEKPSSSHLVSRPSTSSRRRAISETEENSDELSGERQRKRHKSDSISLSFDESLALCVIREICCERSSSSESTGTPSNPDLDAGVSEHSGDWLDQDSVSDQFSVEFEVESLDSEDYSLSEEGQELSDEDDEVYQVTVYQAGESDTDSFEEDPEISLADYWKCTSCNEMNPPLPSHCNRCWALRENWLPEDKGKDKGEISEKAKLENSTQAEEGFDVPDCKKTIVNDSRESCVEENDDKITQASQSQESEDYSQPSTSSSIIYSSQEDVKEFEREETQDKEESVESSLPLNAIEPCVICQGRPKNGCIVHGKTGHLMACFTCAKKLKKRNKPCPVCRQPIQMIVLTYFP
SKKanGAS inh: inhibitors of SKKanGAS S. pyogenes growth in kanamycin (SK-promoter or general growth effect); BacTiter-Glo, 6 h; inhibition, % at 7.5 µM; 1.3% of 300,000 active;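 active = mean replicate score, as percent of positive control median, at least 50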;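 also: strain carries kanamycin resistance gene driven by streptokinase promoter and grows in 40 µg/ml kanamycin; loss of luminescence reflects streptokinase promoter inhibition or plain growth inhibition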
Beta apoptosis: blocks beta cell apoptosis; INS-1E cytokine-induced death, ATP luminescence, 48 h; percent of positive-control rescue, neutral wells zero; protection from apoptosis, % (concentration not given with the values); 0.8% of 300,000 active; AID 435005;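 active = Every replicate reaches about 75%, or at least half do and their mean reaches it too, limit read from the data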;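 also: higher means more ATP so stronger rescue from cytokine killing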
XBP1 UPR activ: adaptive UPR (XBP1) activation | activation, % at 20 µM | CHO-XBP1 luciferase reporter, IRE1-XBP1 UPR activation, luminescence; percent of tunicamycin response, DMSO as zero | 0.33% of 330,000 active;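 active = versus positive control, 20 µM dose yields 30% or more activation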
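Test system: CHO-XBP1 luciferase reporter cells | Buffer or medium: Serum-containing F12 medium, 10% FBS | Schedule: 6 h compound exposure at 37 °C, 5% CO2 | Detection: Steady-Glo luciferase glow luminescence, 10 min after reagent addition | Read-out basis: Activation, % of tunicamycin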
CSC inhib: cancer stem cell inhibition. cancer stem cell-like cells viability, luminescence. inhibition, % at 7.5 µM. 1.1% of 300,000 active; in the data active = inhibition above about 75%; tested in HMLE shEcad cells
CHOP UPR activ: activators of apoptotic arm of unfolded protein response (CHOP) | CHO-CHOP luciferase reporter, UPR activation, luminescence; percent of tunicamycin response over DMSO baseline | activation, % at 10 µM | 0.34% of 330,000 active | AID 449763;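 active = at 10 µM dose, activation of 40% or more, normalized to positive control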
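Assay system: CHO cells with stable CHOP pathway luciferase reporter; Buffer or medium: F12 plus 10% serum; Times: 16-18 h cell attachment, then 6 h compound exposure, 37 °C; Signal: luciferase luminescence; Read-out basis: percent activation relative to tunicamycin control; Control set: tunicamycin high control, DMSO low control.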
A number is an active result; - = inactive; . = not tested or not shown. Rows were chosen to be rich in hits. Some 4.8% of all compounds tested hit in one or more screens of this group.

SMILES	Mdm2 MdmX PPI	SKKanGAS inh	Beta apoptosis	XBP1 UPR activ	CSC inhib	CHOP UPR activ
C[C@H]1COC(=O)[C@@H](Cc2ccc(F)cc2)C/C=C\C[C@@H](CC(=O)N[C@@H](CO)Cc2ccccc2)C(=O)N1	-	.	-	-	-	-
O=C(NC12CC3CC(CC(C3)C1)C2)c1ccc(-c2ccc(Br)cc2)o1	-	56	-	-	-	-
NC(=O)Cn1cc(/C=N\NS(=O)(=O)c2ccc(Cl)cc2)c2ccccc21	-	-	-	-	-	-
CSc1ccc(/C=C2\CCn3c2nc2cc(C(=O)O)ccc2c3=O)cc1	-	52	-	-	-	-
NCCNC(=O)Cn1c(=O)c2c3c(sc2n(Cc2ccccc2)c1=O)CCCC3	-	-	-	-	-	-
O=[N+]([O-])c1cccc(/C=N/n2cnnc2)c1	-	-	82	-	-	-
O=[N+]([O-])c1ccc(Nc2nc(NC3CCCCC3)nc(N3CCCC3)n2)cc1	-	83	-	-	.	-
COc1cc(-c2nc3ccc(C)cn3c2NCc2ccccc2)ccc1-c1cccc(Cl)c1	-	.	102.0	-	-	-
Cc1ccc(NC(=S)NC(=O)c2ccc(-c3ccc(Cl)cc3)o2)c(O)c1	-	68	-	-	-	-
Cc1ccc(NC(=O)Nn2cnnc2)cc1Cl	-	-	-	-	.	-
CC(=O)OCC1=C(C(=O)O)N2C(=O)C(NC(=O)C(C)Cn3cc(Cl)cn3)C2SC1 (stereo not given)	-	115	-	-	-	-
CCS(=O)(=O)N1Cc2ccccc2CC1C(=O)Nc1nnc(SCc2ccc(F)cc2)s1 (stereo not given)	-	54	-	-	-	-
CSCCC(NC(=O)c1ccccc1)C(=O)N1CCN(C(C)=O)CC1 (stereo not given)	-	.	-	-	.	-
O=C1c2ccccc2C(=O)C1c1ccccn1	-	-	-	-	-	-
Cc1ccc(C)c(/C=N/NC(=S)NCCc2ccccc2)c1	-	54	-	-	-	-
NC1CCCCC1N=Cc1c(O)n(CCc2ccc(F)cc2)c(=O)[nH]c1=O (stereo not given)	.	-	.	.	.	.
CC(=O)OCC1=C(C(=O)O)N2C(=O)[C@@H](NC(=O)Cc3cccs3)[C@H]2SC1	-	103	-	-	-	-
C[C@H](O)[C@@]1(O)CC[C@H]2[C@@H]3CC[C@@H]4C[C@H](O)CC[C@]4(C)[C@H]3CC[C@@]21C	-	-	-	-	-	-
O=C(Nc1nc(N2C(=O)c3ccccc3C2=O)n(-c2ccccc2)n1)c1ccc(Cl)cc1	-	56	-	-	-	-
O=[N+]([O-])c1cc([N+](=O)[O-])c(Oc2c(Cl)cccc2Cl)cc1NN1CCCCC1	-	-	-	-	-	-
CCCC(C)C(=O)Nc1nc(C)c(-c2csc(Nc3ccc(Cl)cc3)n2)s1 (stereo not given)	-	-	100	-	-	-
COc1cc(C2C(C#N)=C(N)N(N(C)C)C3=C2C(=O)CCC3)ccc1O (stereo not given)	.	-	-	.	-	.
Cc1cc(C)cc(-n2c(C)cc(/C=C3\C(=N)N4N=C(CC(C)C)SC4=NC3=O)c2C)c1	-	69	-	-	103	-
O=C(O)/C(=C\c1cccc(OCc2ccccc2)c1)c1ccc(F)cc1	-	-	-	-	-	-
CN1CCN(CCCNC(=O)c2ccc(/C=C3\Sc4ccccc4N(Cc4ccc(F)cc4)C3=O)cc2)CC1	.	-	.	.	.	.
SMILES	Mdm2 MdmX PPI	SKKanGAS inh	Beta apoptosis	XBP1 UPR activ	CSC inhib	CHOP UPR activ
Cc1occc1C(=O)N/N=C/c1ccc(-c2ccccc2)cc1	-	55	-	-	-	-
OC(COC(c1ccc(F)cc1)c1ccc(F)cc1)CN1CCc2ccccc2C1 (stereo not given)	-	-	102	-	-	-
Cc1ccc(-c2c3c(nc4sc(C(N)=O)c(N)c24)CCCC3)o1	-	-	-	-	-	-
O=C(c1cc(C2CC2)nn1-c1ccccc1)N1CCN(S(=O)(=O)c2ccccc2)CC1	-	.	.	-	.	-
CCn1cc([N+](=O)[O-])c(C(=O)Nc2nc(-c3ccc(C)c(C)c3)c(C)s2)n1	-	-	-	-	-	-
Clc1ccccc1OCCCCn1ccnc1	-	59	-	-	-	-
CCCCCn1nc(C(=O)N(CCOC)c2c(N)n(CCCC)c(=O)[nH]c2=O)c2ccccc2c1=O	-	-	-	-	-	-
C/C(=N\Nc1nc2ccc(Cl)cc2o1)c1ccccc1	-	67.6	-	-	-	-
COc1cccc(N(C(=O)Cn2nnc(-c3ccc(F)cc3)n2)C(C(=O)NCC2CCCO2)c2ccc(Cl)cc2)c1 (stereo not given)	-	-	-	-	.	-
S=C(NCCc1ccccc1)Nc1ccc(Nc2ccccc2)cc1	-	-	92	-	-	-
CCOc1cc(/C=C\c2[nH]c(=O)[nH]c(=O)c2[N+](=O)[O-])ccc1OC(C)CC (stereo not given)	-	-	-	-	78	-
Oc1ccccc1/C=N/NC(=S)NCCc1ccccc1	.	96	-	.	-	.
c1ccc(-c2csc3ncnc(-n4cnc5ccccc54)c23)cc1	-	-	.	-	-	-
CC(C)(C)c1nn(-c2ccccc2)c2[nH]c(=O)c(C=O)cc12	-	-	-	-	88	-
C/C(=N\NC(=O)c1ccccc1O)C1C(=O)c2ccccc2C1=O	-	52	-	-	-	-
COc1ccc(C(=O)Nc2cccc3cccnc23)cc1OC	-	-	-	-	-	-
COc1ccc(C(=O)NCc2nnc(SCC(=O)N3CCCC3)o2)cc1	-	-	-	-	-	-
CCOC(=O)Cn1c(-c2ccccc2)cc(SC)c(C#N)c1=O	-	-	-	-	-	-
CCOc1ccc(C(=O)NC(=S)Nc2ccccc2N2CCOCC2)cc1Br	-	-	-	-	101	-
CCOC(=O)c1sc2ncnc(N3CCN(c4ccc(OC)cc4)CC3)c2c1C	-	69	-	-	-	-
Cc1ccc(NC(=O)c2cc(N3C(=O)C=CC3=O)ccc2N2CCOCC2)cc1Cl	.	61	-	.	-	.
CC(C)[C@]1(c2ccccc2)ON(c2ccccc2C(F)(F)F)C1=O	-	.	-	-	-	-
Cc1cccc(Nc2cc(=O)n(C)c(=O)[nH]2)c1	-	-	-	-	-	-
CCOc1cccc(/C=N/NC(=O)c2cccnc2)c1O	-	-	-	-	-	-
CCOC(=O)N1CCN(C(=O)C2CCC(=O)N(Cc3ccc(Cl)cc3)C2)CC1 (stereo not given)	-	-	-	-	-	-
Cc1ccc(-n2sc3ccccc3c2=O)cc1S(=O)(=O)N1CCCCC1	-	90.0	-	-	-	-
CC1(C)CC(=O)C2=C(C1)Oc1ncn(CCCO)c(=N)c1C2c1ccccc1 (stereo not given)	-	-	-	-	-	-
COc1ccc(S(=O)(=O)Nc2cc(S(=O)(=O)N3CCOCC3)ccc2OC)cc1	-	.	-	-	-	-
COC(=O)c1c(O)c2c([nH]c1=O)CCCC2	-	-	-	-	-	-
CCCOc1cccc(C(=O)N/N=C/c2ccoc2)c1	-	-	-	-	-	-
